Measured values reported in ChEMBL document CHEMBL1147733, “Design, synthesis, and biological evaluation of phosphinopeptides against Trypanosoma cruzi targeting trypanothione biosynthesis” (J Med Chem, 2006).

Legend:
[1] = tested on: Trypanosoma cruzi; assay: Inhibitory activity against Trypanosoma cruzi amastigotes; type: functional, organism-based; details: for IC50: Trypanosoma cruzi
Procedure, shortened: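 Gamma-irradiated L6E9 myoblasts in DMEM/20% fetal calf serum, 24 h at 37 °C, then infected with 4.17 × 10⁶ trypomastigotes/well for 2 h (7% CO2). After washing, medium with 1 µCi/mL [5,6-³H]uracil and drug in ethanol added; TCA-precipitable ³H measured at day 3. Host toxicity up to 50 µM by phase-contrast microscopy; values are means of three experiments.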

[2] = tested on: Trypanosoma cruzi; assay: Inhibitory activity against Trypanosoma cruzi Y epimastigotes; type: functional, organism-based
Procedure, shortened: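 Epimastigotes in sterile screw-cap tubes, drugs in absolute ethanol at 1, 5, 15 and 25 µg/mL, each in triplicate; ethanol-only control and medium blank. Growth read as absorbance at 600 nm against medium; percent inhibition = 100 − (ΔA_drug × 100)/ΔA_control, ΔA taken between start and end of culture.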

CCCCCP(=O)(O)CNC(=O)[C@H](CC(C)C)NC(=O)CCC(N)C(=O)O (some centres not stated)
IC50 [1]: 14.2 µM | IC50 [2]: > 50 µM

CC(C)C[C@H](NC(=O)CCC(N)C(=O)O)C(=O)NCP(C)(=O)O (some centres not stated)
IC50 [1]: > 50 µM | IC50 [2]: > 50 µM

CCCCCCCP(=O)(O)CNC(=O)[C@H](CC(C)C)NC(=O)CCC(N)C(=O)O (some centres not stated)
Inhibition [1]: 31% | IC50 [1]: > 50 µM | IC50 [2]: > 50 µM

CCCCCCP(=O)(O)CNC(=O)[C@H](CC(C)C)NC(=O)CCC(N)C(=O)O (some centres not stated)
Inhibition [1]: 45% | IC50 [1]: > 50 µM | IC50 [2]: > 50 µM

CCCP(=O)(O)CNC(=O)[C@H](CC(C)C)NC(=O)CCC(N)C(=O)O (some centres not stated)
IC50 [1]: > 50 µM | IC50 [2]: > 50 µM

CCCCP(=O)(O)CNC(=O)[C@H](CC(C)C)NC(=O)CCC(N)C(=O)O (some centres not stated)
IC50 [1]: 9.8 µM | IC50 [2]: > 50 µM

N#CSCCOc1ccc(Oc2ccccc2)cc1
IC50 [1]: 2 µM

CCP(=O)(O)CNC(=O)[C@H](CC(C)C)NC(=O)CCC(N)C(=O)O (some centres not stated)
IC50 [1]: > 50 µM | IC50 [2]: > 50 µM
